Screening results (PubChem)
NLRP3 yeast inh = blocks the NALP3 inflammasome reconstituted in yeast; Yeast reconstituted NLRP3/ASC/caspase-1, beta-gal luminescence, 24 h; inhibition, % at 10 µM; 330,000 compounds, 0.39% hits;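 active = inhibition of 50% or more; inactive = inhibition below 50%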;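 also: plate controls were induced DMSO wells for no effect and uninduced yeast grown without galactose for full effect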
ALR inh = inhibitors of human sulfhydryl oxidase ALR; purified ALR, DTT oxidation, H2O2 HRP-luminol luminescence; inhibition, % (test concentration not listed); 290,000 compounds, 3.8% hits; P55789; AID 485317;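 active = mean replicate inhibition above about 79%, with every replicate also reaching it, limit read from the data; inconclusive = only one of the two criteria met; inactive = mean below limit and not every replicate reaching it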
Target sequence (P55789 whole entry, looked up): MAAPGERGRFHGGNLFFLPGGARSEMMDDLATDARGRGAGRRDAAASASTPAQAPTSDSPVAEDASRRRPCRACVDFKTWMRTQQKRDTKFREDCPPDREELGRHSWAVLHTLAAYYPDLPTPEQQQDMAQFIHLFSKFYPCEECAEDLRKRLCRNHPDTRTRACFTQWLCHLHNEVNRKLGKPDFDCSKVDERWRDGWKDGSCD
DSG3 Ab inh = inhibitors of pemphigus antibody binding to human desmoglein-3; binding (percent of control), % at 10 µM; DSG3-coupled beads, scFv-anti-DSG3-GFP binding, flow cytometry; hits give low values; 310,000 compounds, 0.48% hits; P32926;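 active = binding more than 3 SD below its plate's average and above zero; inconclusive = below that plate limit but binding exactly zero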;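 also: hits lower antibody fragment binding to DSG3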
PolyA inhibitor = blocks polyadenylation in yeast reporter cells; S. cerevisiae SKY197-pL101 polyadenylation reporter, beta-gal luminescence; efflux-impaired pdr1/pdr3 knockout yeast; score 100 = 6 SD above DMSO; activity score, % at 12 µM; 300,000 compounds, 0.02% hits; AID 1875;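 active = lowest replicate activity score at least 50, where 100 means six control SD above control mean; inconclusive = lowest score under 50 but half or more replicates reach 50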;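 also: yeast exposed to compound for 9 h at 30 °C; higher score means more reporter readthrough which indicates perturbed polyadenylation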
Arrestin-AP2 inh = inhibitors of human beta-arrestin and AP2 interaction; FITC-arrestin peptide / GST-AP2 beads, flow cytometry; AP2 beta2 appendage carries R879A mutation; inhibition, % at 10 µM; 340,000 compounds, 0.31% hits;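 active = inhibition above a set limit, near 3 SD of compounds lacking own fluorescence, cut at about 54% in these data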;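 also: plate controls were DMSO wells for no effect and 5 µM unlabelled arrestin peptide for full effect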
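Assay system: GST-AP2 R879A bound to glutathione beads, E. coli-expressed; Medium: PBS with 0.05% Tween 20 and 0.1% BSA; Also added: fluorescein-tagged arrestin peptide at 50 nM final; Timing: 12 min plus 1 h, RT; Measured by: flow cytometry, FL1 (488/535 nm); Evaluation: percent drop in bead-associated FITC signal.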
NALP1 inh = blocks the NALP1 inflammasome reconstituted in yeast; S. cerevisiae NALP1/ASC/caspase-1 growth, X-gal OD620, 72 h; inhibition, % at 10 µM; 280,000 compounds, 0.61% hits; AID 2071; in the data active = inhibition mostly above about 24%, no sharp cut-off; inactive = mostly below about 32%
An asterisk follows results filed as active; u = inconclusive; x = not tested or not shown. Hits are enriched below; roughly 4.6% of the tested compounds scored in any of these assays.

SMILES | NLRP3 yeast inh | ALR inh | DSG3 Ab inh | PolyA inhibitor | Arrestin-AP2 inh | NALP1 inh
CCOc1cc(/C=C2\SC(=S)N(NC(=O)c3cccnc3)C2=O)ccc1O | 12 | 99* | 98 | -1 | 15 | 28
COCc1n[nH]c(=S)n1-c1ccccc1 | 10 | 58 | 90 | 4 | 8 | 17
CCCCCCCCCCCCN1[C@@H](CC(C)=O)c2cc(C(F)(F)F)ccc2S1(=O)=O | 2 | -4 | 101 | -1 | 27 | x
CC(C)(C)c1ccc(C(=O)N2CCN(CCNC(=O)C(=O)NCc3ccc(Cl)cc3)CC2)cc1 | 10 | -3 | 96* | -1 | 3 | -11
Nc1nc(C2CCOCC2)cs1 | 2 | 2 | 101 | -14 | -13 | x
CNC(=S)NNc1nncc2ccccc12 | 1 | 106* | 118 | 10 | 15 | -2
COc1ccc([C@@H]2[C@@H](C(=O)C(C)(C)C)N3N=Cc4ccccc4[C@@H]3C23C(=O)OC(C)(C)OC3=O)cc1OC | -23 | 8 | 106 | -5 | -12 | 30
O=C(/C=C/c1ccc(Br)o1)OCc1nc2ccsc2c(=O)[nH]1 | 27 | -15 | 50* | 0 | 23 | x
CCOC(=O)N1CCC(NC(=O)CSCc2nc(-c3ccc(OC)cc3)oc2C)CC1 | -11 | 86* | 100 | 6 | -8 | 10
COc1ccc(NS(=O)(=O)c2ccc3oc(SC)nc3c2)cc1 | 13 | x | 107 | 8 | -19 | -9
Cc1csc(SCC(=O)N(C)CC(=O)Nc2ccc(F)cc2)n1 | -4 | x | 108 | -12 | -2 | -15
COc1cc(OC)cc(-c2nnc(SCc3cccnc3)o2)c1 | 8 | -4 | 84 | 3 | 4 | 2
O=C(NCC1CCCO1)c1onc(CSc2ccccc2)c1C(=O)O (configuration not stated) | 13 | 1 | 106 | -10 | 8 | -12
C=CCOc1ccc(CNc2ccc3[nH]c(=O)[nH]c3c2)cc1OCC | -7 | 98* | 110 | -16 | 35 | 10
CC(=O)NNC(=O)c1[nH]c2ccc(Br)cc2c1-c1ccccc1 | 12 | 97* | 87 | 6 | -21 | -6
CN(C)CCCN(C(=O)c1ccc2c(c1)CCCC2)c1nc2ccc(F)cc2s1 | 41 | 0 | 143 | -6 | 4 | 47*
O=C(/C=C/c1ccccc1)Oc1cccc2cccnc12 | 35 | 15 | 114 | -25 | -4 | -22
C/C(=N/NC(=O)c1cc(-c2cccc([N+](=O)[O-])c2)n[nH]1)c1cccc(O)c1 | -7 | 3 | 75* | 6 | 33 | 2
C[C@@H]1CN([C@H](C)CO)C(=O)CCCn2nncc2CO[C@H]1CN(C)Cc1ccc(-c2ccccc2)cc1 | x | x | 109 | x | x | x
Cc1ccc2c(c1)[nH]c1c(N3CCN(Cc4ccccc4)CC3)ncnc12 | 9 | 98* | 122 | 11 | -7 | 16
Cc1cccc(C(=O)Nc2ccc(O)cc2)c1 | 10 | 99* | 102 | 0 | -2 | x
Cc1ccc(-c2nn3c(-c4ccccc4)nnc3o2)cc1 | x | x | 102 | x | x | x
O=C(O)COc1ccccc1/C=N/n1c(C2CCCCC2)n[nH]c1=S | 12 | 97* | 104 | 10 | 38 | -12
CC1CN(C(=O)COC(=O)Cc2ccc(Cl)cc2)CC(C)O1 (configuration not stated) | -9 | 0 | 104 | x | -1 | x
O=C(NCCN1CCN(c2ccccc2)CC1)c1ccccc1F | 23 | 99* | 108 | -3 | 9 | 4
SMILES | NLRP3 yeast inh | ALR inh | DSG3 Ab inh | PolyA inhibitor | Arrestin-AP2 inh | NALP1 inh
COc1ccc(N(CC(=O)NC2CCS(=O)(=O)C2)S(=O)(=O)c2cc(C)ccc2C)cc1 (configuration not stated) | -5 | 7 | 92 | x | 37 | x
CC(C)[C@H](NC(=O)c1c(F)cccc1F)C(=O)OCC(=O)NNC(=O)c1ccccc1 | x | x | 104 | x | x | x
CSCc1ccc(C(=O)NC(C)c2ccc(-n3ccnc3)cc2)cc1 (configuration not stated) | 4 | 98* | 102 | 2 | 9 | 4
O=S(=O)(NCc1ccc(F)cc1)c1ccccc1Br | 33 | 0 | 104 | x | -14 | x
CCC(C)c1ccc(OCC(=O)Nc2ccc3c(c2)C(=O)NC3=O)cc1 (configuration not stated) | 10 | -5 | x | -14 | 9 | 15
O=C1C=CC2=C3c4cc(O)c(O)cc4CC3(O)COC2=C1O (configuration not stated) | x | x | x | x | 25 | x
C/C(=N\NS(=O)(=O)c1ccc([N+](=O)[O-])cc1)c1c[nH]c2ccccc12 | 18 | 55 | x | 7 | 16 | 17
Cc1cc(Cl)ccc1OCc1nc(-c2ccc(O)cc2)n[nH]1 | 11 | 98* | 104 | -12 | 16 | 33
